# High-throughput results deposited in PubChem BioAssay by several laboratories.
# Most compounds without a hit are left out; they make up all but 4% or so of the library.
# ERa coact inh – ERα–SRC-1 coactivator interaction inhibitors, primary screen, biochemical, TR-FRET, ERα LBD, estradiol-bound. Estrogen receptor (Homo sapiens), P03372. TR-FRET ER-alpha LBD / SRC-1 peptide. inhibition, % at 25.6 µM. actives 1.7% (n = 86,000); in the data active means inhibition above about 50%;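 further: 0% = receptor plus peptide control and 100% = peptide only without receptor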
# Smad3 inh – Smad3/FoxH1 peptide binding inhibitors, primary screen, biochemical, TR-FRET; Mothers against decapentaplegic homolog 3 (Homo sapiens), P84022; TR-FRET Smad3/Dy647-FoxH1 peptide binding, europium anti-His; inhibition, % at 25 µM; actives 0.29% (n = 88,000); AID 630, 2007;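 active means compounds that reduce the energy-transfer binding signal between the protein and its labelled peptide by more than half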;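 further: 0% = Smad3 plus labelled peptide maximal FRET and 100% = peptide-only background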
# ERb SRC1 inh – inhibitors of ERβ-SRC1 coactivator interaction, primary screen, biochemical, TR-FRET, ERβ LBD, SRC-1 peptide; Estrogen receptor beta (Homo sapiens), Q92731; TR-FRET ER-beta LBD / SRC1-Cy5 peptide binding; receptor agonist-loaded with 1 µM estradiol; inhibition, % at 25.6 µM; actives 1.3% (n = 86,000); AID 633, 2007;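 active means compounds whose percent inhibition of the receptor-coactivator binding signal exceeds about 50% in the single-dose screen, limit read from the data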;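 further: 0% = receptor plus peptide wells without compound and 100% = peptide-only wells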
# HIV Rev-RRE inh – HIV-1 Rev-RRE binding inhibitors, primary screen, biochemical, FRET, protein-RNA interaction; actives 0.79% (n = 97,000); Rev peptide-RRE RNA binding; AID 704, 2007; P05866; inhibition, % at 8 µM;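 active means inhibition above the screen-wide mean plus 3 SD, cut at about 35% in these data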;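 further: 0% = median DMSO wells and 100% = median Neomycin B control wells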
#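 Test system – labelled RRE RNA duplex and labelled Rev peptide · Reagent – labelled Rev peptide · Doses – one concentration, 8 µM nominal · Incubation – 5 + 15 min at 25 °C · Signal – FRET fluorescence readout · Read-out basis – % inhibition of FRET ratio versus controls · Control set – DMSO wells as 0% and neomycin B wells as 100% inhibition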
# ERa SRC1 pot – enhancers of ERα–SRC-1 coactivator binding, primary screen, biochemical, TR-FRET, ERα LBD, low estradiol; AID 639, 2007; TR-FRET ERalpha-LBD/SRC-Cy5 coactivator binding, 2 h; 100 = basal binding, no effect; Estrogen receptor (Homo sapiens), P03372; actives 1.3% (n = 86,000); coactivator binding (% of control), % at 25.6 µM; in the data active means activity above about 200%;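 further: binding measured in presence of low estradiol as agonist stimulus; 0% = peptide alone without receptor and 100% = receptor with peptide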
# FAK blocker – FAK kinase inhibitors, primary screen, biochemical; Focal adhesion kinase 1 (Homo sapiens), Q05397; biochemical FAK kinase activity assay; inhibition, %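 (tested at 7 µM)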; actives 0.84% (n = 97,000); in the data active means inhibition above about 19%;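 further: 0% = DMSO and 100% = reference compound high control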
# Target sequence (Q05397 whole entry, looked up): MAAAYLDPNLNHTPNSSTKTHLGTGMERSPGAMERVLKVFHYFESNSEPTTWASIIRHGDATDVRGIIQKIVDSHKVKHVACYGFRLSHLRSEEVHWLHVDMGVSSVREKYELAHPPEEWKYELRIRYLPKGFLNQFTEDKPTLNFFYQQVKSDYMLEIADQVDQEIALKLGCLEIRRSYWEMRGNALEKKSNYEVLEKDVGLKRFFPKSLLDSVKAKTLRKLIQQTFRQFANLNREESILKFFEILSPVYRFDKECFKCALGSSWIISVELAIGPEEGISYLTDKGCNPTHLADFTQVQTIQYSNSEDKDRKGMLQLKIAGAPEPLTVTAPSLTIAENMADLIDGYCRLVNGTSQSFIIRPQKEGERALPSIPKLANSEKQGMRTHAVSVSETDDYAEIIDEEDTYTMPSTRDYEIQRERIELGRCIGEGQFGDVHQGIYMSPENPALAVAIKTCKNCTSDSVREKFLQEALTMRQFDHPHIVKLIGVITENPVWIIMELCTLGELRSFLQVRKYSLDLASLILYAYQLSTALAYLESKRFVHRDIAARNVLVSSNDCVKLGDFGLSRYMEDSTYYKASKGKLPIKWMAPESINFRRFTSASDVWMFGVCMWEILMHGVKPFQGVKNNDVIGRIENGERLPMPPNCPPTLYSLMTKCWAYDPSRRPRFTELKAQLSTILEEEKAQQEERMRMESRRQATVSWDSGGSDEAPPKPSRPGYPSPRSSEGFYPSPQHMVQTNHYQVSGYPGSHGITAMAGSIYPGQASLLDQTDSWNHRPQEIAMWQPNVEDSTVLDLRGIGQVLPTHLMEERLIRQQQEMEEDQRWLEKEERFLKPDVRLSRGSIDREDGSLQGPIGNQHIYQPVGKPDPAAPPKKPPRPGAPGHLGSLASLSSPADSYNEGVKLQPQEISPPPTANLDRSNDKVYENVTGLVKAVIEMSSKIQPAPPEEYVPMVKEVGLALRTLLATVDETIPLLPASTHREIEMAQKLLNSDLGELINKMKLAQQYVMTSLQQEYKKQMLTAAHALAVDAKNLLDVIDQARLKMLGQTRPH
# An asterisk follows results filed as active; . = no result given; [ ] = remark or other dose.
SMILES,ERa coact inh,Smad3 inh,ERb SRC1 inh,HIV Rev-RRE inh,ERa SRC1 pot,FAK blocker
CC(C)NC(=O)CSc1nc(-c2cccs2)cc(-c2ccccc2)c1C#N,11,-36,7,18,255*,-25
Cc1ccc(C(=O)Nc2nc3ccccc3n2CCN2CCCC2)cc1,-8,-6,-2,9,284*[fluorescence artefact?],6
O=C(c1cn(-c2ccccc2)nc1-c1ccncc1)n1nnc2ccccc21,33,11,26,6,216*,0
CN(C)CCCn1cnc2cc(Cl)c(Cl)cc21,.,-2,.,.,.,.
CCN=c1scc(C)n1/N=C/c1ccsc1,-1,2,-11,-6,110,0
O=C(Nc1nc(-c2ccc3c(c2)OCCO3)cs1)c1ccc(S(=O)(=O)N2CCCCC2)cc1,11,6,15,-2,269*[fluorescence artefact?],-1
O=C1N/C(=C\c2ccc(N3CCOCC3)c(F)c2)C(=O)N1Cc1ccccc1,.,.,.,-1,.,-3
O=C(Nc1ccc(-c2noc(-c3cccs3)n2)cc1)c1cccnc1,-17,0,2,8,364*,-1
C=CCSc1nc2sc(C)c(C)c2c(=O)n1CC=C,6,-6,-2,15,88,-2
O=C(/C=C/c1ccccc1)c1cc(Br)ccc(=O)c1O,.,.,.,46*,.,-7
Cc1ccc([C@@]2(C)CC/C(=N\N=C3/CC[C@](C)(c4ccc(C)c(C)c4)c4cc(C)c(C)cc43)c3cc(C)c(C)cc32)cc1C,.,9,.,.,.,.
Clc1ccc2c(c1)C(c1cccs1)=NNC(c1cccnc1)=N2,.,.,.,0,.,3
COc1cc(C2C(C(N)=O)=C(C)Nc3nc(CCCO)nn32)cc(OC)c1OC (stereo not given),-8,-5,3,.,114,.
CO[C@@H]1/C=C\O[C@@]2(C)Oc3c(C)c(O)c4c(c3C2=O)C(=N[C@H]2CC[C@H](O)O[C@@H]2C)C=C(NC(=O)/C(C)=C\C(=O)[C@@H]2C[C@H]2[C@@H](O)[C@H](C)[C@@H](O)[C@H](C)[C@H](OC(C)=O)[C@@H]1C)C4=O,.,9,.,.,.,.
Cc1cc(C)c2cc(C#N)c(NCCOC(=O)c3ccccc3C)nc2c1,.,.,.,2,.,0
CCCc1cc(=O)[nH]c(/N=C(/NC(=O)c2ccccc2)Nc2ccc3c(c2)OCCO3)n1,-1,1,-11,15,113,1
CN1CCN(C(=O)CN(Cc2ccccc2)S(C)(=O)=O)CC1,6,2,3,4,113,1
COC(=O)C1CCN(C(=O)Cc2ccc(Br)cc2)CC1,55*[fluorescence artefact?],5,66*[fluorescence artefact?],-3,50,-4
Cc1cccc(C(OC(=O)c2ccco2)C(=O)NCc2ccccc2)n1 (stereo not given),68*[fluorescence artefact?],-5,74*[fluorescence artefact?],-7,53,-5
Oc1cc(O)c2c(c1)O[C@@H](c1ccc(O)c(O)c1)[C@H](O[C@@]1(c3cc(O)c(O)c(O)c3)Oc3cc(O)cc(O)c3[C@H](O)[C@H]1O)C2,.,12,.,.,.,.
C[C@@](O)(CNS(=O)(=O)c1ccccc1)c1ccccc1,.,-7,.,.,.,.
O=C(c1ccc2nc(-c3ccco3)c(-c3ccco3)nc2c1)N1CCN(c2ccccc2)CC1,44,11,47,-3,73,9
N#Cc1c(Cl)nc(SCc2ccccc2)nc1-c1ccccc1,.,.,.,8,.,-12
CC1CC(C)(C)NCc2ccccc21 (stereo not given),2,2,88*[fluorescence artefact?],6,106,-2
Cc1cc(C)c2cc3c(N)c(C(=O)N4CCc5ccccc5C4)sc3nc2c1,.,.,.,72*,.,2
Cc1cnc(C(=O)OCC(=O)c2csc(N3CCCCC3)n2)cn1,54*[fluorescence artefact?],2,57*,5,51,9
CCCC(=Nc1ccc(N)cc1)C1=C(O)C(C(=O)OC)C(C)(C)CC1=O (stereo not given),-3,3,66*[fluorescence artefact?],2,97,-1
